# Experimental data from different studies.
# Each line is one published result; the experiments were not run side by side.
# Target: Homeodomain-interacting protein kinase 2 (HIPK2, Homo sapiens, UniProt Q9H2X6)
SMILES,effect on,action,method,tested at,endpoint,value
O=c1[nH]c2ccccc2n1C1CCN(Cc2ccc(-c3[nH]c4cc5ncnc5cc4nc3-c3ccccc3)cc2)CC1,cell-free assay,,,0.5 µM,remaining signal,110%
Cc1nn(C)cc1-c1nc2c(N3CCN(Cc4ccc(Cl)cc4)CC3)c(Cl)cnc2[nH]1,binding,,competition with immobilised ligand,1 µM,remaining binding,70%
Cn1cncc1[C@@](O)(COc1ccc(C#N)cc1-c1ccc(OC(F)(F)F)cc1)c1ccc(C#N)cc1,cell-free assay,,competition with immobilised ligand,1 µM,remaining binding,100%
Nc1ncc(-c2nc(N3CCOCC3)nc(N3CCOCC3)n2)c(C(F)F)n1,binding,,competition with immobilised ligand,10 µM,remaining binding,59%
Cn1cc(-c2cccc(N3CCc4c(sc5c4CC(C)(C)C5)C3=O)c2CO)cc(Nc2ccncn2)c1=O,enzyme activity,inhibitor,,1 µM,inhibition,-4%
N#CC1(c2ccccn2)CCN(Cc2cc(C(=O)O)c(=O)n3ccccc23)CC1,cell-free assay,,competition with immobilised ligand,1 µM,remaining binding,66%
Cn1cc(-c2cc(F)cc(N3CCn4c(cc5c4CCCC5)C3=O)c2CO)cc(Nc2ccc(N3CCN(C4COC4)CC3)cn2)c1=O,enzyme activity,inhibitor,,0.1 µM,inhibition,9%
COc1ncccc1-c1cnn2ccc(N3CCN(C(=O)OC(C)C)CC3)nc12,binding,,competition with immobilised ligand,1 µM,remaining binding,88%
CC(C)(C)c1cc(C=C(C#N)C#N)cc(Br)c1O,enzyme activity,inhibitor,,0.5 µM,remaining activity,110%
